We go through 40 compounds from ChEMBL document CHEMBL2331365, “Discovery of novel 2-hydroxydiarylamide derivatives as TMPRSS4 inhibitors” (Bioorg Med Chem Lett, 2013).

Counter-ions that a name gives are not always drawn.

Data set [1] deals with T1, Transmembrane protease serine 4 (Homo sapiens, UniProt Q9NRS4). Briefly: Inhibition of N-terminal His6-tagged recombinant TMPRSS4 (unknown origin) fused with enterokinase cleavage sequence DYKDDDGDYKDDDDK expressed in Escherichia coli BL21 (DE3) using Z-Phe-Arg-7-amido-4-methylcoumarin hydrochloride as substrate by fluorometric analysis.
The nature of data set [2]: Cytotoxicity against human SW480 cells overexpressing TMPRSS4 assessed as cell viability at 0.1 uM after 2 days by CCK-8 assay. It is filed as cell-based. As to conditions: read-out: Activity. A digest of the protocol: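 Seeded at 10,000 cells/well, exposed to 0.1 µM compound or none at 37 °C for 2 days; CCK-8 reagent added and absorbance read at 450 nm. Higher value taken as lower cytotoxicity.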

For data set [3], the target named is T1, Transmembrane protease serine 4. Briefly: Inhibition of TMPRSS4 in human SW480 cells assessed as inhibition of cell invasion at 0.1 uM relative to control. It is filed as cell-based. The gist of the method: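 SW480 cells overexpressing TMPRSS4 (clone T19) left to invade reconstituted basement membrane (Matrigel) with 0.1 µM compound present. Invasion expressed as percent inhibition relative to DMSO negative control.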

T1 sequence (Q9NRS4 whole entry, the tested form may be a part): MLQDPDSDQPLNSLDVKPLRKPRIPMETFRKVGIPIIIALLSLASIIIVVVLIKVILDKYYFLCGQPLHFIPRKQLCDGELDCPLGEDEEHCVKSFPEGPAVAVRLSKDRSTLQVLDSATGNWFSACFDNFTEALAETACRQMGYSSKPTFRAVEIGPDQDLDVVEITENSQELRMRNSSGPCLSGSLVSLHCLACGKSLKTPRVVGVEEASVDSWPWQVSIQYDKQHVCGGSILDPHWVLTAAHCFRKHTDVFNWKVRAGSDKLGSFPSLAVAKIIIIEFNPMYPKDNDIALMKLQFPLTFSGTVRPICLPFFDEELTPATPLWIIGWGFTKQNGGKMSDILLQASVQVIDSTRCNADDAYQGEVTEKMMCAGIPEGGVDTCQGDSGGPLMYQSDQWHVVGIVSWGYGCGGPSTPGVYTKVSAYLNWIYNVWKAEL

As usually defined, the IC50 is the point on the concentration scale where inhibition reaches its midpoint. Consider `O=C(Nc1cc(Cl)cc(Cl)c1)c1cc(Cl)ccc1O`, for which the IC50 in data set [1] is 19 µM. Same read-out and setting: with `N#Cc1ccc(NC(=O)c2cc(Cl)ccc2O)cc1` the figure was 76 µM; with `CC(=O)Oc1ccc(Cl)cc1C(=O)Nc1cc(C(F)(F)F)cc(C(F)(F)F)c1`, > 100 µM. Still for that read-out and setting: the value for `O=C(Nc1cc(C(F)(F)F)cc(C(F)(F)F)c1)c1ccc2ccccc2c1O` was > 100 µM; that for `O=C(Nc1cc(C(F)(F)F)ccc1F)c1cc(Cl)ccc1O` was 28 µM. Still for that read-out and setting: the value for `O=C(Nc1cc(Cl)c(Cl)c(Cl)c1)c1cc(Cl)ccc1O` was > 100 µM.

Regarding `O=C(Nc1cc(C(F)(F)F)cc(C(F)(F)F)c1)c1cc(F)ccc1O`, the IC50 in data set [1] was found to be 29 µM. Same read-out and setting: with `O=C(Nc1ccc(Cl)c(C(F)(F)F)c1)c1cc(Cl)ccc1O` the figure was 35 µM; with `O=C(Nc1ccc(C(F)(F)F)cn1)c1cc(Cl)ccc1O`, > 100 µM. With `O=C(Nc1cc(C(F)(F)F)cc(C(F)(F)F)c1)c1cc(Cl)cnc1O`, the IC50 in data set [1] is > 100 µM.

Consider `COc1c(C(F)(F)F)cc(NC(=O)c2cc(Cl)ccc2O)cc1C(F)(F)F`, for which the IC50 in data set [1] is 12 µM. Broadly, the inhibition is the percentage by which the read-out fell short of the control. Consider `O=C(Nc1cc(C(F)(F)F)c(Br)c(C(F)(F)F)c1)c1cc(Cl)ccc1O`, for which the viability at 48 h, 0.1 µM in data set [2] was determined as 89%. Also, the inhibition in data set [3] amounted to 53%. Moreover, the IC50 in data set [1] was found to be 6 µM.

On to `NC(=O)c1ccc(O)c(C(=O)Nc2cc(C(F)(F)F)cc(C(F)(F)F)c2)c1`, for which, in data set [1], the IC50 was > 100 µM. In the case of `O=C(Nc1cc(C(F)(F)F)cc(C(F)(F)F)c1)c1cc(Cl)ccc1OCc1ccccc1`, the IC50 in data set [1] was > 100 µM. For `O=C(NCc1cc(C(F)(F)F)cc(C(F)(F)F)c1)c1cc(Cl)ccc1O`, in data set [1], the IC50 amounted to 18 µM. The same measure, in the same setting: with `O=C(Nc1cc(C(F)(F)F)cc(C(F)(F)F)c1)c1c[nH]c2ccccc2c1=O` the figure was > 100 µM.

Consider `N#Cc1ccc(NC(=O)c2cc(Cl)ccc2O)nc1`, for which the IC50 in data set [1] is 80 µM.

With `O=C(Nc1cc(Br)cc(C(F)(F)F)c1)c1cc(Cl)ccc1O`, the viability at 48 h, 0.1 µM in data set [2] was 93%. The inhibition in data set [3] worked out at 43%. Besides, the IC50 in data set [1] amounted to 12 µM. On to `O=C(Nc1ccc(C(F)(F)F)c(C(F)(F)F)c1)c1cc(Cl)ccc1O`, for which the IC50 in data set [1] is 13 µM.

Take `O=C(Nc1ccc(Cl)nc1)c1cc(Cl)ccc1O`: the IC50 in data set [1] was > 100 µM.

On to `O=C(Nc1cc(C(F)(F)F)cc(C(F)(F)F)c1)c1ccccc1O`, for which, in data set [1], the IC50 was > 100 µM. With `O=C(Nc1cc(C(F)(F)F)cc(C(F)(F)F)c1)c1ccc(Cl)cc1O`, the IC50 in data set [1] amounted to 12 µM. With `O=C(Nc1ccnc(Cl)c1)c1cc(Cl)ccc1O`, in data set [1], the IC50 is > 100 µM. Same read-out and setting: with `O=C(Nc1cc(C(F)(F)F)ccc1C(F)(F)F)c1cc(Cl)ccc1O` the figure was 20 µM. Turning to `O=C(Nc1cc(C(F)(F)F)cc(C(F)(F)F)c1)c1cc(Cl)ccc1O` [IMD-0354], the viability at 48 h, 0.1 µM in data set [2] came to 90%. Further, the inhibition in data set [3] is 45%. Moreover, in data set [1], the IC50 was 11 µM. Regarding `O=C(Nc1ccc(Br)c(C(F)(F)F)c1)c1cc(Cl)ccc1O`, the IC50 in data set [1] came to 30 µM. Regarding `O=C(Nc1ncccn1)c1cc(Cl)ccc1O`, the IC50 in data set [1] was > 100 µM. As for `O=C(Nc1cc(C(F)(F)F)cc(C(F)(F)F)c1)c1cc([N+](=O)[O-])ccc1O`, in data set [2], the viability at 48 h, 0.1 µM was found to be 96%. Also, the inhibition in data set [3] worked out at 26%. Further, the concentration for half-maximal inhibition (IC50) in data set [1] worked out at 12 µM. In the case of `O=C(Nc1cc(C(F)(F)F)cc(C(F)(F)F)c1)c1cccc(Cl)c1O`, in data set [1], the IC50 amounted to 12 µM. The same measure, in the same setting: with `Cc1cc(C)cc(NC(=O)c2cc(Cl)ccc2O)c1` the figure was 39 µM; with `Cc1ccc(O)c(C(=O)Nc2cc(C(F)(F)F)cc(C(F)(F)F)c2)c1`, 28 µM; with `O=C(Nc1ccccc1)c1cc(Cl)ccc1O`, 50 µM. The same measure, in the same setting: with `O=C(Nc1cnc2ccccc2c1)c1cc(Cl)ccc1O` the figure was 85 µM; with `N#Cc1ccc(O)c(C(=O)Nc2cc(C(F)(F)F)cc(C(F)(F)F)c2)c1`, 19 µM. For the compound `O=C(Nc1cc(C(F)(F)F)cc(C(F)(F)F)c1)c1cc(Br)ccc1O`, the IC50 in data set [1] amounted to 13 µM. As to `COc1ccc(O)c(C(=O)Nc2cc(C(F)(F)F)cc(C(F)(F)F)c2)c1`, in data set [1], the IC50 was found to be 29 µM. For `Cc1c(C(F)(F)F)cc(NC(=O)c2cc(Cl)ccc2O)cc1C(F)(F)F`, the viability at 48 h, 0.1 µM in data set [2] worked out at 90%. The inhibition in data set [3] is 43%. The IC50 in data set [1] was determined as 10 µM. Consider `NCCc1ccc(S(=O)(=O)F)cc1` [4-AMINOETHYLBENZENESULFONYL FLUORIDE HYDROCHLORIDE], for which the IC50 in data set [1] amounted to 39 µM. On to `COc1cc(NC(=O)c2cc(Cl)ccc2O)cc(C(F)(F)F)c1`, for which, in data set [1], the IC50 amounted to 16 µM. Still for that read-out and setting: the value for `O=C(Nc1cccc(C(F)(F)F)c1)c1cc(Cl)ccc1O` was 13 µM.
